The source made the active and inactive calls. The calls are words filed in the database; no cut-off is given here.
Columns and labels:
Format in all cases: functional, organism-based
[1] = system: Mus musculus; experiment: Immunostimulatory activity in ovalbumin-immunized BALB/c mouse assessed as potentiation of OVA specific antibody response by measuring increase in serum anti-OVA IgG level at 100 ug, sc administered at 14 days interval for 3 times and measured at 4 to 6 week post OVA immunization by ELISA
Summary of the method: (§1)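 Female BALB/c mice, 8-10 weeks old, six per group. Given OVA (20 μg) s.c. alone or with 100 μg saponin adjuvant on days 0, 14 and 28. Tail-vein blood was taken before each dose and 2 weeks after the last. Serum anti-OVA IgG, IgG1 or IgG2a was measured by ELISA on OVA-coated (0.1 μg/ml) plates with serial two-fold dilutions in duplicate.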

[2] = system: Mus musculus; experiment: Immunostimulatory activity in rHagB-immunized BALB/c mouse assessed as potentiation of rHagB specific antibody response by measuring increase in serum anti-rHagB IgG level at 100 ug, sc administered at 14 days interval for 3 times and measured at 2 to 4 week post rHagB immunization by ELISA
Summary of the method: (§2)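 Female BALB/c mice, 8-10 weeks old, six per group. Given His-tag-purified recombinant HagB (35 μg) s.c. alone or with 100 μg saponin adjuvant on days 0, 14 and 28. Serum was collected before each dose and 2 weeks post-final. Anti-rHagB IgG, IgG1 or IgG2a was measured by ELISA on rHagB-coated (1 μg/ml) plates with duplicate serial dilutions.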

[3] = system: Mus musculus; experiment: Immunostimulatory activity in ovalbumin-immunized BALB/c mouse assessed as potentiation of OVA specific Th1 immune response by measuring increase in serum anti-OVA IgG2a level at 100 ug, sc administered at 14 days interval for 3 times and measured at 4 to 6 week post OVA immunization by ELISA; summary of the method: as §1
[4] = system: Mus musculus; experiment: Immunostimulatory activity in ovalbumin-immunized BALB/c mouse assessed as potentiation of OVA specific Th2 immune response by measuring increase in serum anti-OVA IgG1 level at 100 ug, sc administered at 14 days interval for 3 times and measured at 4 to 6 week post OVA immunization by ELISA; summary of the method: as §1
[5] = system: Mus musculus; experiment: Immunostimulatory activity in rHagB-immunized BALB/c mouse assessed as potentiation of rHagB specific antibody response by measuring increase in serum anti-rHagB IgG level at 100 ug, sc administered at 14 days interval for 3 times and measured at 6 week post rHagB immunization by ELISA; summary of the method: as §2
[6] = system: Mus musculus; experiment: Immunostimulatory activity in rHagB-immunized BALB/c mouse assessed as potentiation of rHagB specific Th2 immune response by measuring increase in serum anti-rHagB IgG1 level at 100 ug, sc administered at 14 days interval for 3 times and measured at 2 to 4 week post rHagB immunization by ELISA; summary of the method: as §2
[7] = system: Mus musculus; experiment: Immunostimulatory activity in rHagB-immunized BALB/c mouse assessed as potentiation of rHagB specific Th1 immune response by measuring increase in serum anti-rHagB IgG2a level at 100 ug, sc administered at 14 days interval for 3 times and measured at 2 to 6 week post rHagB immunization by ELISA; summary of the method: as §2
[8] = system: Mus musculus; experiment: Immunostimulatory activity in rHagB-immunized BALB/c mouse assessed as potentiation of rHagB specific Th2 immune response by measuring increase in serum anti-rHagB IgG1 level at 100 ug, sc administered at 14 days interval for 3 times and measured at 6 week post rHagB immunization by ELISA; summary of the method: as §2
[9] = system: Mus musculus; experiment: Immunostimulatory activity in ovalbumin-immunized BALB/c mouse assessed as potentiation of OVA specific Th2 immune response by measuring increase in serum anti-OVA IgG1 level at 100 ug, sc administered at 14 days interval for 3 times and measured at 6 week post OVA immunization by ELISA; summary of the method: as §1
[10] = system: Mus musculus; experiment: Immunostimulatory activity in ovalbumin-immunized BALB/c mouse assessed as potentiation of OVA specific Th2 immune response by measuring increase in serum anti-OVA IgG1 level at 100 ug, sc administered at 14 days interval for 3 times and measured at 4 week post OVA immunization by ELISA; summary of the method: as §1

| SMILES | Activity [1] | Activity [2] | Activity [3] | Activity [4] | Activity [5] | Activity [6] | Activity [7] | Activity [8] | Activity [9] | Activity [10] |
| --- | --- | --- | --- | --- | --- | --- | --- | --- | --- | --- |
| CCCCCCCCCCCCNC(=O)[C@H]1O[C@@H](O[C@H]2CC[C@]3(C)[C@H]4CC=C5[C@@H]6CC(C)(C)CC[C@]6(C(=O)O[C@@H]6O[C@H](C)[C@H](O)[C@H](O)[C@H]6O[C@@H]6O[C@@H](C)[C@H](O[C@@H]7OC[C@@H](O)[C@H](O[C@@H]8OC[C@](O)(CO)[C@H]8O)[C@H]7O)[C@@H](O)[C@H]6O)[C@H](O)C[C@@]5(C)[C@]4(C)CC[C@H]3[C@]2(C)C=O)[C@H](O[C@@H]2O[C@H](CO)[C@H](O)[C@H](O)[C@H]2O)[C@@H](O[C@@H]2OC[C@@H](O)[C@H](O)[C@H]2O)[C@@H]1O | Active | Active | Active | Active | Active | Active | Active | – | – | – |
| C[C@@H]1O[C@@H](O[C@H]2[C@H](O)[C@@H](C(=O)NCCCCCCCCCCC(=O)OCc3ccccc3)O[C@@H](O[C@H]3CC[C@]4(C)[C@H]5CC=C6[C@@H]7CC(C)(C)CC[C@]7(C(=O)O[C@@H]7O[C@H](C)[C@H](O)[C@H](O)[C@H]7O[C@H]7O[C@@H](C)[C@H](O[C@H]8OC[C@H](O)[C@@H](O)[C@@H]8O)[C@@H](O[C@@H]8O[C@H](CO)[C@@H](O)[C@H](O[C@@H]9OC[C@@H](O)[C@H](O)[C@H]9O)[C@H]8O)[C@H]7O)[C@H](O)C[C@@]6(C)[C@]5(C)CC[C@H]4[C@]3(C)C=O)[C@@H]2O[C@@H]2O[C@H](CO)[C@H](O)[C@H](O)[C@H]2O)[C@H](O)[C@H](O)[C@H]1O | Active | Active | Active | Active | – | Active | Active | – | – | – |
| C[C@@H]1O[C@H](O[C@H]2[C@H](OC(=O)[C@]34CCC(C)(C)C[C@H]3C3=CC[C@@H]5[C@@]6(C)CC[C@H](O[C@@H]7O[C@H](C(=O)NCCCCCCCCCCC(=O)OCc8ccccc8)[C@@H](O)[C@H](O[C@@H]8OC[C@@H](O)[C@H](O)[C@H]8O)[C@H]7O[C@@H]7O[C@H](CO)[C@H](O)[C@H](O)[C@H]7O)[C@@](C)(C=O)[C@@H]6CC[C@@]5(C)[C@]3(C)C[C@H]4O)O[C@H](C)[C@H](O)[C@@H]2O)[C@H](O)[C@H](O[C@@H]2O[C@H](CO)[C@@H](O)[C@H](O)[C@H]2O)[C@H]1O[C@H]1OC[C@H](O)[C@@H](O[C@H]2OC[C@H](O)[C@@H](O)[C@@H]2O)[C@@H]1O | – | Active | – | – | – | Active | Active | Active | – | – |
| CCCCCCCCCCCCNC(=O)[C@H]1O[C@@H](O[C@H]2CC[C@]3(C)[C@H]4CC=C5[C@@H]6CC(C)(C)CC[C@]6(C(=O)O[C@@H]6O[C@H](C)[C@H](O)[C@H](O)[C@H]6O[C@H]6O[C@@H](C)[C@H](O[C@H]7OC[C@H](O)[C@@H](O)[C@@H]7O)[C@@H](O[C@@H]7O[C@H](CO)[C@@H](O)[C@H](O[C@@H]8OC[C@@H](O)[C@H](O)[C@H]8O)[C@H]7O)[C@H]6O)CC[C@@]5(C)[C@]4(C)CC[C@H]3[C@]2(C)C=O)[C@H](O[C@@H]2O[C@H](CO)[C@H](O)[C@H](O)[C@H]2O)[C@@H](O[C@@H]2O[C@@H](C)[C@H](O)[C@@H](O)[C@H]2O)[C@@H]1O | Active | – | Active | Active | – | – | – | – | – | – |
| C[C@@H]1O[C@@H](O[C@H]2[C@H](O)[C@@H](C(=O)NCCCCCCCCCCC(=O)O)O[C@@H](O[C@H]3CC[C@]4(C)[C@H]5CC=C6[C@@H]7CC(C)(C)CC[C@]7(C(=O)O[C@@H]7O[C@H](C)[C@H](O)[C@H](O)[C@H]7O[C@H]7O[C@@H](C)[C@H](O[C@H]8OC[C@H](O)[C@@H](O)[C@@H]8O)[C@@H](O[C@@H]8O[C@H](CO)[C@@H](O)[C@H](O[C@@H]9OC[C@@H](O)[C@H](O)[C@H]9O)[C@H]8O)[C@H]7O)[C@H](O)C[C@@]6(C)[C@]5(C)CC[C@H]4[C@]3(C)C=O)[C@@H]2O[C@@H]2O[C@H](CO)[C@H](O)[C@H](O)[C@H]2O)[C@H](O)[C@H](O)[C@H]1O | Active | Active | – | – | – | Active | Active | – | inactive | Active |
| C[C@@H]1O[C@@H](O[C@H]2[C@H](O)[C@@H](C(=O)NCCCCCCCCCCC(=O)O)O[C@@H](O[C@H]3CC[C@]4(C)[C@H]5CC=C6[C@@H]7CC(C)(C)CC[C@]7(C(=O)O[C@@H]7O[C@H](C)[C@H](O)[C@H](O)[C@H]7O[C@H]7O[C@@H](C)[C@H](O[C@H]8OC[C@H](O)[C@@H](O)[C@@H]8O)[C@@H](O[C@@H]8O[C@H](CO)[C@@H](O)[C@H](O[C@@H]9OC[C@@H](O)[C@H](O)[C@H]9O)[C@H]8O)[C@H]7O)CC[C@@]6(C)[C@]5(C)CC[C@H]4[C@]3(C)C=O)[C@@H]2O[C@@H]2O[C@H](CO)[C@H](O)[C@H](O)[C@H]2O)[C@H](O)[C@H](O)[C@H]1O | Active | – | Active | Active | – | – | – | – | – | – |
| C[C@@H]1O[C@H](O[C@H]2[C@H](OC(=O)[C@]34CCC(C)(C)C[C@H]3C3=CC[C@@H]5[C@@]6(C)CC[C@H](O[C@@H]7O[C@H](C(=O)NCCCCCCCCCCC(=O)O)[C@@H](O)[C@H](O[C@@H]8OC[C@@H](O)[C@H](O)[C@H]8O)[C@H]7O[C@@H]7O[C@H](CO)[C@H](O)[C@H](O)[C@H]7O)[C@@](C)(C=O)[C@@H]6CC[C@@]5(C)[C@]3(C)C[C@H]4O)O[C@H](C)[C@H](O)[C@@H]2O)[C@H](O)[C@H](O[C@@H]2O[C@H](CO)[C@@H](O)[C@H](O)[C@H]2O)[C@H]1O[C@H]1OC[C@H](O)[C@@H](O[C@H]2OC[C@H](O)[C@@H](O)[C@@H]2O)[C@@H]1O | – | Active | – | – | – | Active | Active | Active | – | – |
| C[C@@H]1O[C@@H](O[C@H]2[C@H](O)[C@@H](C(=O)NCCCCCCCCCCC(=O)OCc3ccccc3)O[C@@H](O[C@H]3CC[C@]4(C)[C@H]5CC=C6[C@@H]7CC(C)(C)CC[C@]7(C(=O)O[C@@H]7O[C@H](C)[C@H](O)[C@H](O)[C@H]7O[C@H]7O[C@@H](C)[C@H](O[C@H]8OC[C@H](O)[C@@H](O)[C@@H]8O)[C@@H](O[C@@H]8O[C@H](CO)[C@@H](O)[C@H](O[C@@H]9OC[C@@H](O)[C@H](O)[C@H]9O)[C@H]8O)[C@H]7O)CC[C@@]6(C)[C@]5(C)CC[C@H]4[C@]3(C)C=O)[C@@H]2O[C@@H]2O[C@H](CO)[C@H](O)[C@H](O)[C@H]2O)[C@H](O)[C@H](O)[C@H]1O | Active | – | Active | Active | – | – | – | – | – | – |
